Test results from ChEMBL document CHEMBL5678801, “A benzothiophene inhibitor of mitogen-activated protein kinase-activated protein kinase 2 inhibits tumor necrosis factor alpha production and has oral anti-inflammatory efficacy in acute and chronic models of inflammation” (J Pharmacol Exp Ther, 2010).
pIC50: −log10 of the molar value.

What was measured:
[1] = Cmax in chronic SCW-induced arthritis Lewis rat model plasma at ED50 concentration; assay type: ADME, cell-free
Method in brief: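 Female Lewis rats (125-140 g) received a single i.p. streptococcal cell wall injection. Animals showing the acute phase were pooled, 4-8 per group over three experiments. Dosing was oral gavage b.i.d., days 10-21, in methylcellulose-Tween-20 vehicle. Hind paw volume was read by displacement plethysmometer on day 21, as % inhibition of swelling. Plasma was sampled up to 11 h after the last dose, 3 rats per dose. ED values came from fitted curves.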

[2] = target: MAP kinase-interacting serine/threonine-protein kinase 2 (Homo sapiens, UniProt Q9HBH9); assay: Inhibition of recombinant MNK2 (unknown origin) using KKKALSRQLSVAA as substrate incubated for 1 hr followed by substrate addition in presence of ATP
Method in brief: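 Recombinant MAPKAP kinase was first activated with activated p38α (1:50 molar ratio) and 250 μM ATP for 1 hr at 30°C. Activity was then assayed at Km(app) MgATP by ion-exchange separation of 33P-labeled product peptide. IC50 was taken from duplicate experiments.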

[3] = Inhibition of CaMK II (unknown origin); design: species or system Homo sapiens
[4] = target: Serine/threonine-protein kinase pim-1 (Homo sapiens, UniProt P11309); assay: Inhibition of Pim1 (unknown origin)
Method in brief: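 Kinase panel: 200 kinases were first screened at 1 μM inhibitor for percent inhibition. Those above 50% inhibition were then titrated for IC50. MgATP was fixed at the Km(app) determined for each enzyme.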

[5] = Inhibition of IL-1 beta production in LPS induced human PBMC cells preincubated with compound for 1 hr followed by LPS induction and measured after 16 hrs by MSD analysis; assay type: functional, cell-based
Method in brief: (§1)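 Human PBMCs were pretreated with compound for 1 h (<1% DMSO final), then stimulated with LPS 100 ng/ml at 37°C. Cytokines in culture media were read by MSD 4-plex: TNFα at 4 h; IL-1β, IL-6 and IL-8 at 16 h. Data are means ±S.E.M. of two independent experiments in duplicate, three donors. IC50 by 4-parameter nonlinear regression.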

[6] = Inhibition of IL-6 production in LPS induced human PBMC cells preincubated with compound for 1 hr followed by LPS induction and measured after 16 hrs by MSD analysis; assay type: functional, cell-based; method in brief: as §1
[7] = Inhibition of IL-8 production in LPS induced human PBMC cells preincubated with compound for 1 hr followed by LPS induction and measured after 16 hrs by MSD analysis; assay type: functional, cell-based; method in brief: as §1
[8] = Inhibition of TNFalpha production in LPS induced human Whole blood cell preincubated with compound for 1 hr followed by LPS induction and measured after 4 hrs; assay type: functional, cell-based
Method in brief: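 Human whole blood was stimulated with LPS 100 ng/ml for 4 h. Plasma TNFα was read by MSD kit. Three separate experiments in duplicate, mean ±S.E.M. IC50 by 4-parameter nonlinear regression.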

[9] = Inhibition of MK2 activity in LPS induced human Whole blood cell preincubated with compound for 1 hr followed by LPS induction and measured after 30 mins by Dissociation enhanced lanthanide fluoro-immuno assay; assay type: functional, cell-based
Method in brief: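 Whole blood was stimulated with LPS 100 ng/ml for 30 min. Phospho-Ser82 HSP27 and total HSP27 in lysates were read by DELFIA immunoassay.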

[10] = Inhibition of IL-8 production in LPS induced human Whole blood cell preincubated with compound for 1 hr followed by LPS induction and measured after 16 hrs; assay type: functional, cell-based
Method in brief: (§2)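 Human whole blood was stimulated ex vivo with LPS 100 ng/ml. Plasma cytokines were read by MSD 4-plex: TNFα at 4 h; IL-1β, IL-6 and IL-8 at 16 h. Data are means ±S.E.M. of two independent experiments in duplicate, three donors. IC50 by 4-parameter nonlinear regression.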

[11] = Antiinflammatory activity in human PBMC cells assessed as inhibition of LPS induced IL-8 production preincubated for 1 hr followed by LPS stimulation and measured after 16 hrs by MSD analysis; assay type: functional, cell-based; method in brief: as §1
[12] = Antiinflammatory activity in human Whole blood cell assessed as inhibition of LPS induced IL-1 beta production preincubated for 1 hr followed by LPS stimulation and measured after 16 hrs by MSD analysis; assay type: functional, cell-based; method in brief: as §2
[13] = Volume of distribution at steady state in Sprague-Dawley rat measured upto 24 hrs by […] analysis; assay type: ADME; conditions: in vivo, read-out: Vdss
Method in brief: (§3)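 Male Sprague-Dawley rats (275-300 g), carotid-catheterized and acclimated overnight. Dosing was i.v. at 1 mpk (n=2) in 70% saline/20% PEG-400/10% ethanol, or oral at 3 mpk (n=3) as a suspension in 0.5% HPMC/Tween. Plasma drug was measured by LC-MS/MS. Cmax and Tmax were read from individual profiles. t½ came from the terminal log-linear slope and AUC by the linear trapezoidal rule. CL = dose/AUC0-∞, Vdss = CL×MRT, F = dose-normalized AUC po/iv.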

[14] = Half life in Sprague-Dawley rat measured upto 24 hrs by […] analysis; assay type: ADME; conditions: in vivo; method in brief: as §3
[15] = Cmax in Sprague-Dawley rat at 3 mg/kg, po measured upto 24 hrs by […] analysis; assay type: ADME, organism-based; conditions: in vivo; method in brief: as §3
[16] = Plasma protein binding in rat; assay type: ADME, cell-free
Method in brief: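 Binding to rat and human plasma was measured in vitro by ultracentrifugation.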

[17] = Unbound plasma concentration in po dosed LPS-induced Lewis rat model at ED50 concentration measured after 5.5 hrs of initial dose by LC-MS/MS analysis; assay type: ADME, organism-based; conditions: in vivo
Method in brief: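 Male Lewis rats (225-250 g, 5 per group) were fasted 18 h, then dosed orally at 0.2-60 mg/kg as a suspension in 0.5% methylcellulose/0.025% Tween 20. LPS 1 mg/kg was given i.v. 4 h later. Blood was taken by cardiac puncture 90 min after LPS. Serum TNFα was read by ELISA and drug by LC-MS/MS, three independent experiments. 4-parameter fit. Unbound values were corrected with measured rat plasma protein binding.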

[18] = target: MAP kinase-activated protein kinase 2 (Homo sapiens, UniProt P49137)
Sequence of MAP kinase-activated protein kinase 2 (P49137 whole entry, looked up): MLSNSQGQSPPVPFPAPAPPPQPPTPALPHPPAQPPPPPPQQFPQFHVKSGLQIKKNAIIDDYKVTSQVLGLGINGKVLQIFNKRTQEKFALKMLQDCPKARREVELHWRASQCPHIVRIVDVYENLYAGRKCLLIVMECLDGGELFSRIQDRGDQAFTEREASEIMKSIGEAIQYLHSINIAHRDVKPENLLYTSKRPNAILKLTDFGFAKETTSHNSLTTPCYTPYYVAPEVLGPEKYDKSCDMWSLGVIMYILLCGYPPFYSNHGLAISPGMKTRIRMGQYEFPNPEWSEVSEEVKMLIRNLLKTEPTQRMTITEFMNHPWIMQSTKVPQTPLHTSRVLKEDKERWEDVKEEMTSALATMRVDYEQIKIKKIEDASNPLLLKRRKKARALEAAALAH

Sequence of Serine/threonine-protein kinase pim-1 (P11309 whole entry): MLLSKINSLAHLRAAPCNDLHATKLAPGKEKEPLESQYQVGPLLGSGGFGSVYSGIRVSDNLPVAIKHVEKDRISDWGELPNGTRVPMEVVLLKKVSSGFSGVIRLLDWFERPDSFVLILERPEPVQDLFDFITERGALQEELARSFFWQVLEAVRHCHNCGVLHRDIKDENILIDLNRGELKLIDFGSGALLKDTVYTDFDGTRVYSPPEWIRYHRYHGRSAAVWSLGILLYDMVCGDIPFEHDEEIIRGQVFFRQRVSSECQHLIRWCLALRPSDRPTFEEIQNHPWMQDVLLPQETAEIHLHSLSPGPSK
Sequence of MAP kinase-interacting serine/threonine-protein kinase 2 (Q9HBH9 whole entry): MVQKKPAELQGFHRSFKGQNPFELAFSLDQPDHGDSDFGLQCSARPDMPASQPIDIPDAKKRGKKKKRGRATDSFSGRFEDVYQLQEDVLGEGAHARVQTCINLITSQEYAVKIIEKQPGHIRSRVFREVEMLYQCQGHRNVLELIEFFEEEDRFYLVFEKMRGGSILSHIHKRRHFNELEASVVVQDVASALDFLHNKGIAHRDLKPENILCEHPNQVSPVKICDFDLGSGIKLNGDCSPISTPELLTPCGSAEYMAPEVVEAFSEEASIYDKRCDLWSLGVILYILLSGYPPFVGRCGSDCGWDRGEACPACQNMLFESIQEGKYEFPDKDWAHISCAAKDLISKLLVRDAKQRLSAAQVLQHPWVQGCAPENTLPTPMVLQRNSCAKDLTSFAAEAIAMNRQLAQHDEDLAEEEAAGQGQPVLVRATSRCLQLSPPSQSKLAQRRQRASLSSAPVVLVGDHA

Compound `Cc1ccc(-c2ccc3c(ccc4sc5c(c43)NC[C@@H](C)NC5=O)n2)cn1` has a Cmax [1] of 11000 nM, a pIC50 [2] of 6.83 and a pIC50 [3] of 7.15. It also gave a pIC50 [4] of 7.06, a pIC50 [5] of 5.56 and a pIC50 [6] of 5.90. It also gave a pIC50 [7] of 5.68, a pIC50 [8] of 5.71 and a pIC50 [9] of 5.80. For the same compound, the pIC50 [10] was less than 4.60, the pIC50 [11] was 5.59 and the pIC50 [12] was less than 4.70. The Vd [13] was 1.5 L/kg, the half-life [14] was 9.1 h and the Cmax [15] was 660 nM. It also gave a PPB [16] of 92.1%, a Cp(f) [17] of 110 nM and a fIC50 [18] of 126 nM.
